Measured values published in ChEMBL document CHEMBL3044908, “Pinolide, a new nonenolide produced by Didymella pinodes , the causal agent of ascochyta blight on Pisum sativum” (J Agric Food Chem, 2012).
Active and inactive are the calls of the source. No cut-off for these calls is given here.

Key:
[1] = tested on: Lens culinaris; assay: Phytotoxicity against Lens culinaris assessed as area of lesions at 1 mg/ml at 20 degC for 4 days; assay type: organism-based; details: in vivo, 96 h
Summary of the method: (§1)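 Whole plants grown one per pot in 1:1 sand/peat at 20 °C, 12 h light/dark, until about seven leaves. One leaflet detached, placed abaxial side up on 0.4% water agar, epidermis cut (three cuts over 3 mm2). A 20 μL drop of metabolite (5% MeOH in water) applied over cuts, kept at 20 °C, 12 h photoperiod. 3–4 replicates, randomized; 5% MeOH control; lesion area in mm2.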

[2] = tested on: Sonchus arvensis; assay: Phytotoxicity against Sonchus arvensis (field sow-thistle) assessed as area of lesions at 1 mg/ml at 20 degC for 4 days; assay type: functional; summary of the method: as §1
[3] = tested on: Phaseolus vulgaris; assay: Phytotoxicity against Phaseolus vulgaris assessed as area of lesions at 1 mg/ml at 20 degC for 4 days; assay type: organism-based; details: in vivo, 96 h; summary of the method: as §1
[4] = tested on: Lupinus albus; assay: Phytotoxicity against Lupinus albus assessed as area of lesions at 1 mg/ml at 20 degC for 4 days; assay type: organism-based; details: in vivo, 96 h; summary of the method: as §1
[5] = tested on: Lathyrus sativus; assay: Phytotoxicity against Lathyrus sativus assessed as area of lesions at 1 mg/ml at 20 degC for 4 days; assay type: organism-based; details: in vivo, 96 h; summary of the method: as §1
[6] = tested on: Pisum fulvum; assay: Phytotoxicity against Pisum fulvum assessed as area of lesions at 1 mg/ml at 20 degC for 4 days; assay type: organism-based; details: lathyrus fulvus, in vivo, 96 h; summary of the method: as §1
[7] = tested on: Cirsium arvense; assay: Phytotoxicity against Cirsium arvense (Canada thistle) assessed as area of lesions at 1 mg/ml at 20 degC for 4 days; assay type: functional; summary of the method: as §1
[8] = tested on: Pisum sativum; assay: Phytotoxicity against Pisum sativum (pea)assessed as area of lesions at 1 mg/ml at 20 degC for 4 days; assay type: organism-based; details: lathyrus oleraceus, in vivo, 96 h; summary of the method: as §1
[9] = tested on: Cicer arietinum; assay: Phytotoxicity against Cicer arietinum assessed as area of lesions at 1 mg/ml at 20 degC for 4 days; assay type: organism-based; details: in vivo, 96 h; summary of the method: as §1
[10] = tested on: Medicago truncatula; assay: Phytotoxicity against Medicago truncatula assessed as area of lesions at 1 mg/ml at 20 degC for 4 days; assay type: organism-based; details: in vivo, 96 h; summary of the method: as §1
[11] = tested on: Vicia faba; assay: Phytotoxicity against Vicia faba assessed as area of lesions at 1 mg/ml at 20 degC for 4 days; assay type: organism-based; details: in vivo, 96 h; summary of the method: as §1
[12] = tested on: Chenopodium album; assay: Phytotoxicity against Chenopodium album assessed as area of lesions at 1 mg/ml at 20 degC for 4 days; assay type: functional; summary of the method: as §1

SMILES	Activity [1]	Activity [2]	Activity [3]	Activity [4]	Activity [5]	Activity [6]	Activity [7]	Activity [8]	Activity [9]	Activity [10]	Activity [11]	Activity [12]
CCC[C@H]1OC(=O)[C@@H](O)CC/C=C/[C@@H](O)[C@@H]1O (relative stereo) [Pinolide]	Non-toxic	inactive	Non-toxic	Non-toxic	Non-toxic	Non-toxic	inactive	Non-toxic	Non-toxic	Non-toxic	Non-toxic	inactive
C/C=C/C=C/C(=O)O[C@H]1CC/C=C/[C@H](O)[C@H](O)[C@@H](CCC)OC1=O [PINOLIDOXIN]	45.5 mm2	23.6 mm2	34 mm2	73.6 mm2	41.9 mm2	21.5 mm2	25 mm2	45.5 mm2	9.1 mm2	49.2 mm2	7.2 mm2	47.8 mm2
CCC[C@H]1OC(=O)[C@H](O)CC/C=C/[C@H](O)[C@@H]1O [HERBARUMIN II]	Non-toxic	inactive	Non-toxic	Non-toxic	Non-toxic	Non-toxic	inactive	Non-toxic	Non-toxic	Non-toxic	Non-toxic	inactive
CCC[C@H]1OC(=O)[C@@H](O)CC/C=C/[C@H](O)[C@@H]1O	Non-toxic	inactive	Non-toxic	Non-toxic	Non-toxic	Non-toxic	inactive	Non-toxic	Non-toxic	Non-toxic	Non-toxic	inactive
